{
  "source": "paper PMC9256809",
  "about": "(Molecular Cancer Therapeutics, 2022)",
  "key": {"MOLM-13": {"tested_on": "MOLM-13", "test": "Antiproliferative assay", "type": "cell-based", "details": "Homo sapiens, MOLM-13, 72 h, read-out: Mean IC50", "outline": "(§1)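 Human AML lines from ATCC or DSMZ, STR-authenticated, mycoplasma-tested every 2 months and grown in source-recommended medium. Cells were exposed in four replicates to increasing concentrations of test compound for 72 h. Proliferation was read with the CellTiter 96 AQueous One (MTS) reagent.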"}, "TEC": {"target": "TEC (Homo sapiens, UniProt P42680)", "sequence (P42680 whole entry)": "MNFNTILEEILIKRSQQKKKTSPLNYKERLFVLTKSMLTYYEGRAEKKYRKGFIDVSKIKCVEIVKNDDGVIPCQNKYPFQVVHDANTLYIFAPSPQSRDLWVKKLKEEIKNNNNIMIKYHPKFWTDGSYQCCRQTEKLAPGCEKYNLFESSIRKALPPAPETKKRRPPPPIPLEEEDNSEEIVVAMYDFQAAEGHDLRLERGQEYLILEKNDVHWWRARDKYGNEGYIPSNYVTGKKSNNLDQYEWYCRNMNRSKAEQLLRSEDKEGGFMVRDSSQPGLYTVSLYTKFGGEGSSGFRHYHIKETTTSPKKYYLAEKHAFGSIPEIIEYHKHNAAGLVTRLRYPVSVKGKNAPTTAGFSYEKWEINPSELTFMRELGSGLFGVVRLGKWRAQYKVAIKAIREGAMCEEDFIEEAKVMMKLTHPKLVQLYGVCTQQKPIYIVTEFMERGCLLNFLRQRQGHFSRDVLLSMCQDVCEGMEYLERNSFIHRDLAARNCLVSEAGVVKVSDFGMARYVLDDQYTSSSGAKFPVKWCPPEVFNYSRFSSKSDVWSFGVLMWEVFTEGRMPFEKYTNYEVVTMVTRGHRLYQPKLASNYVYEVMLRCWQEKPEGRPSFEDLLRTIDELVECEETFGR", "test": "RBC enzymatic assay, ATP at Km", "type": "biochemical", "outline": "(§2)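 Recombinant kinases were assayed with ATP at each kinase's Km, and IC50 values were determined.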"}, "[1]": {"test": "Cardiovascular study in dogs", "type": "in vivo"}, "FLT3 D833Q (TKD)": {"target": "FLT3 D833Q (TKD) (Homo sapiens, UniProt P36888)", "sequence (P36888 610-943, stated change not applied)": "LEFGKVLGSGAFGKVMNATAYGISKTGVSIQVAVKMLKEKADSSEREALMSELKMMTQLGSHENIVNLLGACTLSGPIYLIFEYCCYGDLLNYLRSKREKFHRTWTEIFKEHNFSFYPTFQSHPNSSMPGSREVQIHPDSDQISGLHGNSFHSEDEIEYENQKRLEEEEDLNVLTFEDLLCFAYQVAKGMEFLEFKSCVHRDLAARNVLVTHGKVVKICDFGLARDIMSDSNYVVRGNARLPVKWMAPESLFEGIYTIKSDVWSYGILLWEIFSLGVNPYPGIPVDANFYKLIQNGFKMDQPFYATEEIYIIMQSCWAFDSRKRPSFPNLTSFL", "test": "DiscoverX KINOMEscan competition binding"}, "FLT3 ITD/F691L": {"target": "FLT3 ITD/F691L (Homo sapiens, UniProt P36888, F691L/ITD)", "sequence (P36888 564-993 F691L)": "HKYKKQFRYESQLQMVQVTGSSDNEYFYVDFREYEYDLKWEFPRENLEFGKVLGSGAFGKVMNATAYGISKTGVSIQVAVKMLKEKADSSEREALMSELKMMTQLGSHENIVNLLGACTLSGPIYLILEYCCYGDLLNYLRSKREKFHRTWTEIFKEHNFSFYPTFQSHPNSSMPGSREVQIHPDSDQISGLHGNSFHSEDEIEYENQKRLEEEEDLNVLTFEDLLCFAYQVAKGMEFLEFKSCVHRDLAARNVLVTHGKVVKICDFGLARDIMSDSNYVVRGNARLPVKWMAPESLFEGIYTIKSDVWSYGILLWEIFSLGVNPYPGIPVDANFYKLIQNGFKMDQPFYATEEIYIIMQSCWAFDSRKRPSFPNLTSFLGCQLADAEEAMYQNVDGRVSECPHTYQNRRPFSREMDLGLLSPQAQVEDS", "test": "DiscoverX KINOMEscan competition binding"}, "[2]": {"tested_on": "phosphorylation of ERK1/2", "test": "Western blot analysis of kinase inhibition", "type": "cell-based", "details": "Fig. 2B", "outline": "(§3)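 Cells were exposed to vehicle DMSO or a concentration range of test compound for 1 or 24 h, then lysed. Blots were probed for total and phosphorylated FLT3 (pY589/591), STAT5 (pY694) and ERK1/2 (pT202/204). Images are representative of 3 biological repeats.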"}, "[3]": {"test": "Phase I trial tolerability", "type": "in vivo, patients with AML and MDS/MPN", "details": "doses that yield plasma concentrations up to 1 μmol/L"}, "[4]": {"tested_on": "primary mononuclear cells from patients with AML", "test": "Ex vivo cell viability assay", "type": "cell-based", "details": "Homo sapiens, read-out: median IC50, 186 primary samples from patients with AML"}, "CYP3A4": {"target": "CYP3A4 (Homo sapiens, UniProt P08684)", "sequence (P08684 whole entry)": "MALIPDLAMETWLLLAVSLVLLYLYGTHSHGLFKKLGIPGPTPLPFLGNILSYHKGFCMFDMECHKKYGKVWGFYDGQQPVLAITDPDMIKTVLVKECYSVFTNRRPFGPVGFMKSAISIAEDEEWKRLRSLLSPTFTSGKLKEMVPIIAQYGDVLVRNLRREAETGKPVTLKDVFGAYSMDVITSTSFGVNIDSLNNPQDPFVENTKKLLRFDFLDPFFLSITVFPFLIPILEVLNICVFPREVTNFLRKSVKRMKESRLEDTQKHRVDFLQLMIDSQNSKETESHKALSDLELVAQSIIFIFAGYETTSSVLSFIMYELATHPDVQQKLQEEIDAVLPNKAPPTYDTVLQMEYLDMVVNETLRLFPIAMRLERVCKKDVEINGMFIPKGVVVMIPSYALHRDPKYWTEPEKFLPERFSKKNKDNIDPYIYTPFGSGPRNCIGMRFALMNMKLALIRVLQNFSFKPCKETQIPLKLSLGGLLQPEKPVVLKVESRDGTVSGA", "test": "Metabolism studies", "type": "in vitro ADME"}, "[5]": {"test": "28-day GLP repeat-dose toxicology study", "type": "in vivo", "details": "dogs, up to highest dose tested of 600 mg/kg orally"}, "[6]": {"target": "hERG potassium ion channel (Homo sapiens, UniProt Q12809)", "sequence (Q12809 whole entry)": "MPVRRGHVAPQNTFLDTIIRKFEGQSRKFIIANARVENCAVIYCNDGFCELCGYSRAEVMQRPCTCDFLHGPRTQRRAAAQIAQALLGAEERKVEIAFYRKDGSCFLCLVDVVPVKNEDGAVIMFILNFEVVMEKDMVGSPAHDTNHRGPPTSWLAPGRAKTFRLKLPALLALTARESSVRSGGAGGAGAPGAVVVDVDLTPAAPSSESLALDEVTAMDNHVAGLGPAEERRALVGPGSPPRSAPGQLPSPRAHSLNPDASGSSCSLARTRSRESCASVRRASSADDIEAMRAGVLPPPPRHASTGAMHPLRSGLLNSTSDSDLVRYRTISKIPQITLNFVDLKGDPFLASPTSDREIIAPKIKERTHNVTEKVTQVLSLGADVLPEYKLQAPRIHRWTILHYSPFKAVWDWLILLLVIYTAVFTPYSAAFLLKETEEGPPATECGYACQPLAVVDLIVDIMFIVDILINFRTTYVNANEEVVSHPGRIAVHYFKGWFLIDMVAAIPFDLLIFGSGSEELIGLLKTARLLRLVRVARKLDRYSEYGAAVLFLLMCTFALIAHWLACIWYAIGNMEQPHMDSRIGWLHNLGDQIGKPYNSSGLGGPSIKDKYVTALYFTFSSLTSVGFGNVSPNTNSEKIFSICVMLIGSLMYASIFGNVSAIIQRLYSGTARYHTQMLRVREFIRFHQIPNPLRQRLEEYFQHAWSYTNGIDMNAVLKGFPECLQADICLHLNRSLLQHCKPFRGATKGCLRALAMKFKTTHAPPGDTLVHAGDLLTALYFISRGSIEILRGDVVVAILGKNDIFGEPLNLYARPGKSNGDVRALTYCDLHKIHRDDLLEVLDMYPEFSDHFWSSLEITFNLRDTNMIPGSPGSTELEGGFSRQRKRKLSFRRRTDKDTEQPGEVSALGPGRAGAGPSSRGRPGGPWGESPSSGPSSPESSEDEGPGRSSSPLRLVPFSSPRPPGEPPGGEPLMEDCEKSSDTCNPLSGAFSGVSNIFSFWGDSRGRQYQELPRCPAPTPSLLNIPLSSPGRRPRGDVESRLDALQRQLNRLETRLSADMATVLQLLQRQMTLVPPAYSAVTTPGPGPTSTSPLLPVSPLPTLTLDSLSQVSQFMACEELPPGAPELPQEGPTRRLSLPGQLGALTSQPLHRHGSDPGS", "test": "hERG inhibition"}, "CYP3A5": {"target": "CYP3A5 (Homo sapiens, UniProt P20815)", "sequence (P20815 whole entry)": "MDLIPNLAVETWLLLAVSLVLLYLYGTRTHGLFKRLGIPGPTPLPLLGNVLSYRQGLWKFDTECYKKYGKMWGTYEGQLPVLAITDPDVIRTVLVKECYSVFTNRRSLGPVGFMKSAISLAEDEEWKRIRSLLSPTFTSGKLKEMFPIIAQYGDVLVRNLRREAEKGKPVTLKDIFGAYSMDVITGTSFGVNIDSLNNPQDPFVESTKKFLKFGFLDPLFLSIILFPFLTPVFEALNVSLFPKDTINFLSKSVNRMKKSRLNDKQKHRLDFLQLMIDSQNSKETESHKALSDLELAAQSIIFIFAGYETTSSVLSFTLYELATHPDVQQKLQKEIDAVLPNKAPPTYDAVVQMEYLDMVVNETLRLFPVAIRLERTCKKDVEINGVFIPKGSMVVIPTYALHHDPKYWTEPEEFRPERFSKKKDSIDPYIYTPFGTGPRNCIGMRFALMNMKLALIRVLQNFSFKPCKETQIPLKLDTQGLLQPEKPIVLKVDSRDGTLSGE", "test": "Metabolism studies", "type": "in vitro ADME"}, "[7]": {"tested_on": "FLT3-mutant AML cell lines and the PDGFR-α mutant EOL-1 cell line", "test": "Apoptosis by PARP cleavage", "type": "cell-based, human", "details": "all 3 FLT3-mutant AML cell lines and EOL-1", "outline": "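Cells were treated with DMSO vehicle or test compound for 1 or 24 h, then lysed. Apoptosis was assessed by Western blot for PARP cleavage.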"}, "[8]": {"tested_on": "samples from patients with MDS/MPN", "test": "Ex vivo cell viability assay", "type": "cell-based", "details": "Homo sapiens, read-out: median IC50", "outline": "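Freshly isolated patient mononuclear cells (peripheral blood or bone marrow) were plated at 10,000 cells/well. They were given a seven-point, 3-fold dilution series from 10 to 0.0137 µmol/L, made from DMSO stocks, and incubated 3 days. Growth was read by MTS; absorbance was background-subtracted and normalised to untreated wells. IC50 was obtained per sample and the median taken.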"}, "[9]": {"tested_on": "Ba/F3 cells FLT3-ITD + F691L", "test": "Antiproliferative assay in Ba/F3 cells transfected with FLT3 variants", "type": "cell-based", "details": "Mus musculus, BaF3"}, "[10]": {"tested_on": "Ba/F3 cells FLT3-ITD + D835Y", "test": "Antiproliferative assay in Ba/F3 cells transfected with FLT3 variants", "type": "cell-based", "details": "Mus musculus, BaF3"}, "THP-1": {"tested_on": "THP-1", "test": "Antiproliferative assay", "type": "cell-based", "details": "Homo sapiens, THP-1, 72 h, read-out: Mean IC50", "outline": "as §1"}, "EOL-1": {"tested_on": "EOL-1", "test": "Antiproliferative assay", "type": "cell-based", "details": "Homo sapiens, EOL1, 72 h, read-out: Mean IC50", "outline": "as §1"}, "phosphorylation of FLT3": {"tested_on": "phosphorylation of FLT3", "test": "Western blot analysis of kinase inhibition", "type": "cell-based", "details": "Fig. 2B", "outline": "as §3"}, "Ba/F3 cells FLT3- ITD": {"tested_on": "Ba/F3 cells FLT3- ITD", "test": "Antiproliferative assay in Ba/F3 cells transfected with FLT3 variants", "type": "cell-based, mouse", "details": "for IC50: Mus musculus, BaF3"}, "HEL92.1.7": {"tested_on": "HEL92.1.7", "test": "Antiproliferative assay", "type": "cell-based", "details": "Homo sapiens, HEL 92.1.7, 72 h, read-out: Mean IC50", "outline": "as §1"}, "[11]": {"tested_on": "MV4–11 FLT3-ITD xenograft", "test": "MV4–11 subcutaneous xenograft study", "type": "in vivo, BALB/c nu/nu mice"}, "FLT3-ITD": {"target": "FLT3-ITD (Homo sapiens, UniProt P36888)", "sequence (P36888 564-993, change not shown)": "as the sequence (P36888 564-993 F691L) above, with L128F counted along it", "test": "RBC enzymatic assay, ATP at Km", "type": "biochemical", "outline": "as §2"}, "ERBB": {"target": "ERBB (Homo sapiens, UniProt P04626)", "test": "RBC enzymatic assay, ATP at Km", "type": "biochemical", "outline": "as §2"}, "phosphorylation of STAT5": {"tested_on": "phosphorylation of STAT5", "test": "Western blot analysis of kinase inhibition", "type": "cell-based", "details": "Fig. 2B", "outline": "as §3"}, "FLT3– ITD": {"target": "FLT3– ITD (Homo sapiens, UniProt P36888, ITD)", "sequence (P36888 564-993, change not shown)": "as the sequence (P36888 564-993 F691L) above, with L128F counted along it", "test": "DiscoverX KINOMEscan competition binding"}, "FLT3": {"target": "FLT3 (Homo sapiens, UniProt P36888)", "sequence (P36888 27-993)": "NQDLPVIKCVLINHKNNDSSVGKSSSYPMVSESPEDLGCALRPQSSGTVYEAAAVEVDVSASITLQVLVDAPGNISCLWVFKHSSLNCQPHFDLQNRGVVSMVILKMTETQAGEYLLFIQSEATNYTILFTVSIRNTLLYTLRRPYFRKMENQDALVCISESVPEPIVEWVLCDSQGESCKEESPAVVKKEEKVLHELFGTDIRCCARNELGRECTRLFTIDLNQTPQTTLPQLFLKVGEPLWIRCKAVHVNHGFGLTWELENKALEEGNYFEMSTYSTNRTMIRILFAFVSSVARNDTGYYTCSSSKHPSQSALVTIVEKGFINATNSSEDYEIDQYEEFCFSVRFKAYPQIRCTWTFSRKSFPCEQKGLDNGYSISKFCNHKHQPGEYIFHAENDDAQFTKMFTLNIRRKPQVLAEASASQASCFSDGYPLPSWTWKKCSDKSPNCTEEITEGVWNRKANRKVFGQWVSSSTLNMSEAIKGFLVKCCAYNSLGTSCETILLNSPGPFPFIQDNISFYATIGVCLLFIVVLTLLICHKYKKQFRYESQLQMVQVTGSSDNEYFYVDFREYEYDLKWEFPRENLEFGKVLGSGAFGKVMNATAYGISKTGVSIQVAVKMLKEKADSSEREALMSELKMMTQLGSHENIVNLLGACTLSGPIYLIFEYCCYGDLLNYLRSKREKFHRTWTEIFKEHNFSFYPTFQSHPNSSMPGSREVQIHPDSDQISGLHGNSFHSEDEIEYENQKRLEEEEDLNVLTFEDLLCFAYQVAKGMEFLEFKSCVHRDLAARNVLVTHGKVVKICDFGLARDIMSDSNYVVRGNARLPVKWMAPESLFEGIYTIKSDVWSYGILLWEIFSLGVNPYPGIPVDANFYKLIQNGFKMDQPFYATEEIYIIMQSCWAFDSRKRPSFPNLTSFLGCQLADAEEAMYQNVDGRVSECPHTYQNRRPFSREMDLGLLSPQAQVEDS", "test": "Plasma inhibition assay", "details": "phase I doses yielding plasma concentrations up to 1 μmol/L"}, "Ba/F3 cells FLT3 D835Y": {"tested_on": "Ba/F3 cells FLT3 D835Y", "test": "Antiproliferative assay in Ba/F3 cells transfected with FLT3 variants", "type": "cell-based", "details": "Mus musculus, BaF3"}, "[12]": {"tested_on": "relapsed or refractory FLT3-mutated AML", "details": "FLT3 inhibitor-naïve patients with relapsed or refractory FLT3-mutated AML; cited from earlier work"}},
  "data": [
    {"smiles": "Cc1cnc(-c2ccc(-c3ccc(NC(=O)Nc4c(F)cc(F)cc4F)cc3F)c3c2C(=O)NC3)[nH]1", "note": "[luxeptinib, Luxeptinib]", "values": [
      {"measurement": "IC50", "setting": "MOLM-13", "value": 0.395, "unit": "nM"},
      {"measurement": "IC50", "setting": "TEC", "value": 139, "unit": "nM"},
      {"measurement": "effect on QTc or any other parameter of heart function", "setting": "[1]", "value": "no effect"},
      {"measurement": "Kd", "setting": "FLT3 D833Q (TKD)", "value": 6.4, "unit": "nM"},
      {"measurement": "Kd", "setting": "FLT3 ITD/F691L", "value": 16, "unit": "nM"},
      {"measurement": "phosphorylation of downstream ERK1/2", "setting": "[2]", "value": "reduces the phosphorylation"},
      {"measurement": "tolerability in phase I trial", "setting": "[3]", "value": "generally well tolerated"},
      {"measurement": "IC50", "setting": "[4]", "value": 94.5, "unit": "nM"},
      {"measurement": "involvement of CYP3A4 in metabolism", "setting": "CYP3A4", "value": "involved in the metabolism"},
      {"measurement": "hematologic, cardiovascular or other organ toxicities", "setting": "[5]", "value": "No hematologic, cardiovascular or other organ toxicities were observed"},
      {"measurement": "inhibition of hERG potassium ion channel", "setting": "[6]", "value": "did not inhibit"},
      {"measurement": "involvement of CYP3A5 in metabolism", "setting": "CYP3A5", "value": "involved in the metabolism"},
      {"measurement": "concentration inducing apoptosis (PARP cleavage)", "setting": "[7]", "value": "≤ 5", "unit": "nmol/L"},
      {"measurement": "IC50", "setting": "[8]", "value": "< 200", "unit": "nM"},
      {"measurement": "IC50", "setting": "[9]", "value": "9 ± 1", "unit": "nM"},
      {"measurement": "IC50", "setting": "[10]", "value": "22 ± 9", "unit": "nM"},
      {"measurement": "IC50", "setting": "THP-1", "value": 2970, "unit": "nM"},
      {"measurement": "IC50", "setting": "EOL-1", "value": 0.045, "unit": "nM"},
      {"measurement": "phosphorylation of FLT3", "setting": "phosphorylation of FLT3", "value": "potently reduces the phosphorylation"},
      {"measurement": "fold more potent than quizartinib", "setting": "Ba/F3 cells FLT3- ITD; FLT3-ITD in the Ba/F3 system", "value": 4, "unit": "fold"},
      {"measurement": "IC50", "setting": "Ba/F3 cells FLT3- ITD", "value": "1 ± 0.2", "unit": "nM"},
      {"measurement": "IC50", "setting": "HEL92.1.7", "value": 4690, "unit": "nM"},
      {"measurement": "mice with tumor growth completely suppressed out to 120 days", "setting": "[11]; 300 mg/kg twice a day, oral gavage, 28 days", "value": "10 of 11"},
      {"measurement": "weight loss or clinically apparent adverse events", "setting": "[11]; doses up to 300 mg/kg twice a day, mice", "value": "No weight loss or clinically apparent adverse events"},
      {"measurement": "Inhibition of tumor growth", "setting": "[11]; lowest dose of 20 mg/kg/day, oral, 28 days", "value": "apparent"},
      {"measurement": "response of regrown tumors to second 28-day treatment", "setting": "[11]; re-treatment at 300 mg/kg twice a day, 100 and 300 mg/kg groups", "value": "All tumors that regrew in these two groups responded"},
      {"measurement": "IC50", "setting": "FLT3-ITD; FLT3-ITD, recombinant kinase with ATP concentration at the Km", "value": 0.8, "unit": "nM"},
      {"measurement": "fold lower inhibitory concentration for recombinant FLT-ITD than WT FLT3", "setting": "FLT3-ITD; recombinant kinases", "value": 10, "unit": "fold"},
      {"measurement": "IC50", "setting": "ERBB", "value": "> 1000", "unit": "nM"},
      {"measurement": "phosphorylation of downstream STAT5", "setting": "phosphorylation of STAT5", "value": "reduces the phosphorylation"},
      {"measurement": "Kd", "setting": "FLT3– ITD", "value": 3.1, "unit": "nM"},
      {"measurement": "inhibition of FLT3 in a plasma inhibition assay", "setting": "FLT3", "value": "almost complete inhibition"},
      {"measurement": "IC50", "setting": "Ba/F3 cells FLT3 D835Y", "value": "6 ± 0.4", "unit": "nM"}
    ]},
    {"smiles": "CCc1nc(C(N)=O)c(Nc2ccc(N3CCC(N4CCN(C)CC4)CC3)c(OC)c2)nc1NC1CCOCC1", "note": "[Gilteritinib, gilteritinib]", "values": [
      {"measurement": "IC50", "setting": "[9]", "value": "96 ± 6", "unit": "nM"},
      {"measurement": "event-free survival", "setting": "[12]", "value": 2.8, "unit": "months"},
      {"measurement": "response rate", "setting": "[12]", "value": 34, "unit": "%"},
      {"measurement": "IC50", "setting": "[10]", "value": "9 ± 5", "unit": "nM"},
      {"measurement": "IC50", "setting": "Ba/F3 cells FLT3- ITD", "value": "28 ± 2", "unit": "nM"},
      {"measurement": "IC50", "setting": "Ba/F3 cells FLT3 D835Y", "value": "521 ± 68", "unit": "nM"}
    ]},
    {"smiles": "CC1(COc2ccc3c(c2)ncn3-c2ccc3cccc(N4CCC(N)CC4)c3n2)COC1", "note": "[Crenolanib, crenolanib]", "values": [
      {"measurement": "IC50", "setting": "[9]", "value": "286 ± 9", "unit": "nM"},
      {"measurement": "IC50", "setting": "[10]", "value": "37 ± 13", "unit": "nM"},
      {"measurement": "IC50", "setting": "Ba/F3 cells FLT3- ITD", "value": "38 ± 8", "unit": "nM"},
      {"measurement": "IC50", "setting": "Ba/F3 cells FLT3 D835Y", "value": "831 ± 195", "unit": "nM"}
    ]}
  ]
}
